Data set [1] concerns Staphylococcus aureus. In words: Antibacterial activity against methicillin-resistant Staphylococcus aureus 1653 after 18 to 20 hrs by broth microdilution method. It is filed as functional. Summed up:
(§1)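 EUCAST broth microdilution in LB broth. Inoculum from 20–24 h colonies on 5% sheep blood BHI agar, final 3×10^4 CFU/mL, 18–20 h aerobic at 37 °C, plate reader, at least duplicate.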
A general note: Broth dilution looks for growth in wells or tubes with falling amounts of substance.

The subject of data set [2] is Enterococcus faecalis. In words: Antibacterial activity against vancomycin resistant Enterococcus faecalis 501 after 18 to 20 hrs by broth microdilution method. Type of data set: functional. Summed up: (§2)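 EUCAST microdilution in BHI broth. Inoculum from 20–24 h colonies on 5% sheep blood BHI agar, final 3×10^4 CFU/mL, 18–20 h aerobic at 37 °C, plate reader, at least duplicate.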

A short description of data set [3]: Stability of the compound in water. Type of data set: physicochemical. The note with it: buffer.
The subject of data set [4] is Staphylococcus aureus. In words: Induction of membrane integrity impairment in Staphylococcus aureus USA300 assessed as cells with intact membrane at 8 ug/ml measured after 30 mins by Baclight assay relative to control. Type of data set: functional. Summed up:
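LIVE/DEAD BacLight fluorescence assay. Live cells in 0.85% NaCl at OD600 0.2 were exposed to compound in DMSO for 30 min at 37 °C. Dye was then added and incubated 15 min in the dark at room temperature. Fluorescence read at ex 485 nm, em 530/630 nm. Intact membrane % came from a live/dead (isopropanol-killed) standard curve, at least triplicate, mean±SD.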

The test system of data set [5] is Staphylococcus aureus. Put plainly: Antibacterial activity against methicillin-resistant Staphylococcus aureus USA300 after 18 to 20 hrs by microdilution method. Type of data set: functional. In short, it runs like this:
(§3)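 EUCAST broth microdilution in LB broth. Inoculum prepared by direct colony suspension from 20–24 h LB agar (E. coli DH10β) or 5% sheep blood BHI agar (MRSA USA300) growth. Final inoculum 2×10^4 CFU/mL, 18–20 h aerobic at 37 °C, growth read on a plate reader, at least duplicate.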

Data set [6] has as its system Mycolicibacterium smegmatis. Put plainly: Antimycobacterial activity against Mycobacterium smegmatis MC2 155 after 94 to 98 hrs by microdilution method. It is filed as functional. The note with it: str. MC2 155. Summed up:
(§4)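 Microdilution in TSB broth. Inoculum from colonies grown 96 h on TSA, final 1×10^5 CFU/mL, aerobic 94–98 h at 37 °C, growth read on a plate reader, at least duplicate.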

Data set [7] has as its system Escherichia coli. Put plainly: Antibacterial activity against Escherichia coli DH10beta harboring pHuLUC3 after 18 to 20 hrs by microdilution method. It is filed as functional. In short, it runs like this:
as §3

The test system of data set [8] is Escherichia coli. In words: Antibacterial activity against Escherichia coli D22 after 18 to 20 hrs by microdilution method. It is filed as functional. In short, it runs like this: (§5)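 Broth microdilution per EUCAST in LB broth. Inoculum from 20–24 h colonies by CLSI direct colony suspension (LB agar for E. coli), final 2×10^4 CFU/mL. Read after 18–20 h aerobic incubation at 37 °C on plate reader, at least one duplicate.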

Data set [9] can be described thus: Stability of the compound in organic solvent. Type of data set: physicochemical.
The subject of data set [10] is Pseudomonas aeruginosa. Put plainly: Antibacterial activity against Pseudomonas aeruginosa PA0001 after 18 to 20 hrs by broth microdilution method. Type of data set: functional. In short, it runs like this: (§6)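 EUCAST broth microdilution in LB broth. Inoculum from 20–24 h LB agar colonies (CLSI direct colony suspension), final 3×10^4 CFU/mL. Aerobic incubation 18–20 h at 37 °C, plate-reader read-out, at least one duplicate.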

For data set [11], the system named is Klebsiella pneumoniae. Put plainly: Antibacterial activity against Klebsiella pneumoniae ATCC 13882 after 18 to 20 hrs by broth microdilution method. Type of data set: functional. In short, it runs like this: (§7)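 Broth microdilution per EUCAST in TSB broth. Inoculum prepared by CLSI direct colony suspension from 20–24 h TSA colonies, final 3×10^4 CFU/mL. Aerobic incubation for 18–20 h at 37 °C, growth read on plate reader, at least one duplicate.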

Data set [12] has as its system Staphylococcus aureus. Put plainly: Bactericidal activity against methicillin-resistant Staphylococcus aureus USA300 after 18 to 20 hrs by microdilution method. Type of data set: functional. In short, it runs like this:
as §3

The subject of data set [13] is Escherichia coli. In words: Antibacterial activity against N43 CGSC 5583 knock out Escherichia coli after 18 to 20 hrs by microdilution method. Type of data set: functional. In short, it runs like this:
as §5

The nature of data set [14]: Solubility of the compound in water. Type of data set: physicochemical. The note with it: buffer.
Data set [15] relates to Escherichia coli. In words: Bactericidal activity against Escherichia coli DH10beta harboring pHuLUC3 after 18 to 20 hrs by microdilution method. It is filed as functional. Summed up: as §3
In data set [16] the test system is Klebsiella pneumoniae. In words: Antibacterial activity against Klebsiella pneumoniae ATCC 700603 after 18 to 20 hrs by broth microdilution method. It is filed as functional. In short, it runs like this:
as §7

The test system of data set [17] is Staphylococcus aureus. In words: Bactericidal activity against methicillin-resistant Staphylococcus aureus 1653 after 18 to 20 hrs by broth microdilution method. It is filed as functional. Summed up: as §1
The subject of data set [18] is Escherichia coli. In words: Bactericidal activity against Escherichia coli D22 after 18 to 20 hrs by microdilution method. Type of data set: functional.
Data set [19] deals with Enterococcus faecalis. In words: Bactericidal activity against vancomycin resistant Enterococcus faecalis 501 after 18 to 20 hrs by broth microdilution method. Type of data set: functional. Summed up:
as §2

Data set [20] relates to Streptococcus pneumoniae. Put plainly: Bactericidal activity against Streptococcus pneumoniae R6 after 18 to 20 hrs by broth microdilution method. It is filed as functional.
A short description of data set [21]: Stability of the compound in solid state. Type of data set: physicochemical.
The subject of data set [22] is Saccharomyces cerevisiae. Put plainly: Antibacterial activity against Saccharomyces cerevisiae after 18 to 20 hrs by microdilution method. In short, it runs like this: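 Microdilution in YEP broth against wild-type yeast grown on YEP agar. Final inoculum 1×10^5 CFU/mL. Read after 18–20 h aerobic incubation at 30 °C on plate reader, at least one duplicate.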
Data set [23] relates to Bacillus subtilis. Put plainly: Antibacterial activity against Bacillus subtilis ATCC 6051 after 18 to 20 hrs by broth microdilution method. Type of data set: functional. In short, it runs like this: as §5
Data set [24] has as its system Streptococcus pneumoniae. In words: Antibacterial activity against Streptococcus pneumoniae R6 after 18 to 20 hrs by broth microdilution method. Type of data set: functional. In short, it runs like this: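 Broth microdilution per EUCAST in BHI broth. Inoculum from colonies on BHI agar with 5% sheep blood, final 5×10^4 CFU/mL. Read after 18–20 h anaerobic incubation at 37 °C.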

Data set [25] deals with Acinetobacter baumannii. In words: Antibacterial activity against Acinetobacter baumannii ATCC BAA-1605 after 18 to 20 hrs by broth microdilution method. It is filed as functional. In short, it runs like this: as §7
The test system of data set [26] is Mycolicibacterium smegmatis. In words: Bactericidal activity against Mycobacterium smegmatis MC2 155 after 96 hrs by microdilution method. Type of data set: functional. The conditions noted are these: str. MC2 155, 96 h. In short, it runs like this:
as §4

Data set [27] has as its system Bacillus subtilis. Put plainly: Bactericidal activity against Bacillus subtilis ATCC 6051 after 18 to 20 hrs by broth microdilution method. It is filed as functional.
Data set [28] concerns Pseudomonas aeruginosa. Put plainly: Antibacterial activity against Pseudomonas aeruginosa ATCC 27853 after 18 to 20 hrs by broth microdilution method. Type of data set: functional. In short, it runs like this: as §6
For data set [29], the system named is Acinetobacter baumannii. In words: Antibacterial activity against Acinetobacter baumannii ATCC 19606 after 18 to 20 hrs by broth microdilution method. The conditions noted are these: ATCC 19606 = CIP 70.34 = JCM 6841. It is filed as functional. Summed up:
as §7

The nature of data set [30]: Stability in PBS buffer at pH 7.4 NMR method. Type of data set: physicochemical.
A short description of data set [31]: Stability in PBS buffer at pH 7.4 by TLC method. It is filed as physicochemical.
Data set [32] is described as follows: Stability in pH 7.4 DMSOd6/PBS buffer assessed as glutathione reactivity incubated for 24 hrs by 1H NMR spectroscopic method. The note with it: pH 7.4, 24 h. It is filed as physicochemical. In short, it runs like this: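 Equimolar reduced glutathione and compound were incubated at room temperature in DMSO-d6/phosphate buffer pH 7.4 (1:1, v/v). The mixture was monitored by NMR.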

In brackets after ≈: the same amount, converted by molar mass. A value given as a limit tells only on which side of the number the result lay.

The MBC is the lowest tested concentration that kills the bacteria rather than only halting them. High values mean less potent killing, low ones more potent killing.

In the case of `O=C(CCl)N(/N=N/c1ccc([N+](=O)[O-])cc1C(F)(F)F)c1ccc([N+](=O)[O-])cc1C(F)(F)F`, the MIC in data set [1] came to 0.03 µg/mL (≈ 0.06 µM); in data set [2] it was 1 µg/mL (≈ 2 µM); in [5] it was 2 µg/mL (≈ 4 µM); in [6], 32 µg/mL (≈ 64 µM); in [7], 128 µg/mL (≈ 256 µM); in [8], 0.5 µg/mL (≈ 1 µM). Further, the MIC in data set [10] is over 128 µg/mL; in data set [11], over 128 µg/mL; in data set [13] it was over 128 µg/mL; in data set [16] it was over 128 µg/mL; in data set [22], over 128 µg/mL; in data set [23] it was 0.0312 µg/mL (≈ 0.0625 µM). Also, the MIC was 0.0312 µg/mL (≈ 0.0625 µM) in data set [24], over 128 µg/mL in data set [25], over 128 µg/mL in data set [28] and over 128 µg/mL in [29]. Moreover, the Stability entry in [3], in data set [9] and in data set [21] was “Stable” throughout. In data set [4], the Activity was 100%. Besides, the MBC in data set [12] is 2 µg/mL (≈ 4 µM); in data set [15], over 128 µg/mL; in data set [17], 0.5 µg/mL (≈ 1 µM); in data set [18], 16 µg/mL (≈ 32 µM); in [19] it was over 128 µg/mL; in data set [20] it was 0.125 µg/mL (≈ 0.25 µM). For the same compound, the MBC in [26] is over 128 µg/mL; in [27], 4 µg/mL (≈ 8 µM). In [14], the solubility result is given as “Soluble”.
As to `O=[N+]([O-])c1ccc(/N=N/Nc2ccc([N+](=O)[O-])cc2Cl)c(Cl)c1`, the Activity in data set [4] was determined as 64.6%. Further, the MIC in [5] was 2 µg/mL (≈ 5.62 µM); in data set [6], over 128 µg/mL; in data set [7], over 128 µg/mL; in data set [22], over 128 µg/mL. Besides, the MBC in data set [12] is 4 µg/mL (≈ 11.2 µM).
As for `O=[N+]([O-])c1ccc(/N=N/Nc2ccc([N+](=O)[O-])cc2C(F)(F)F)c(C(F)(F)F)c1`, the Stability result in [30] and in data set [31] was “Stable” each time.
Consider `O=[N+]([O-])c1ccc(/N=N/[N-]c2ccc([N+](=O)[O-])cc2C(F)(F)F)c(C(F)(F)F)c1.[K+]`, for which the Stability result in data set [3], in data set [32], in [9], in data set [30], in data set [21] and in data set [31] was “Stable” each time. In addition, the solubility entry in data set [14] is “Soluble”.

The values are drawn from ChEMBL document CHEMBL3994613, “Diaryltriazenes as antibacterial agents against methicillin resistant Staphylococcus aureus (MRSA) and Mycobacterium smegmatis” (Eur J Med Chem, 2017).
